Screens from PubChem BioAssay.
HSP90 refold inh: HSP90 inhibitors, primary screen, cell lysate, luminescence. Rabbit reticulocyte lysate, luciferase refolding luminescence, 3 h. hit rate 0.91% among 290,000. inhibition, % at 5.6 µM. Heat shock protein HSP 90 (rabbit reticulocyte lysate; luciferase refolding);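 active means inhibition above the screen-wide mean plus 3 SD, computed separately per campaign, cut at about 16% in these data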;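 further: inhibitors lower the luminescence because luciferase stays unfolded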
TRAIL sens C8: viability loss with TRAIL in NB7+C8 cells, primary screen, TRAIL sensitizer project, cell-based, ATPlite luminescence. inhibition (viability loss, TRAIL sensitization), % at 10 µM. hit rate 1% among 360,000. AID 624354, 2012;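 active means compounds causing at least 50% loss of cell viability in the single-dose screen, relative to plate controls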
PPC-1+TRAIL kill: compounds killing PPC-1 cancer cells with TRAIL present, primary screen, TRAIL potentiator project, ATPLite luminescence, uHTS. AID 1443, 2008. cell killing (% activity), % at 4 µM or 5 µM. hit rate 0.41% among 220,000. PPC-1 cells + TRAIL, ATPLite viability luminescence;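 active means cell killing above 50% in the first pass at 4 µM, then a duplicate retest at 5 µM averaging 50% or more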
FLuc inh counter: firefly luciferase enzyme inhibitors, primary screen, artefact control for luciferase-based inhibitor screens, biochemical, luminescence, ATPLite; 10 min; inhibition, % at 10 µM; AID 1006, 2008; hit rate 1.5% among 200,000; Luciferin 4-monooxygenase (Photinus pyralis), P08659;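 active means inhibition above about 50% when tested at 10 µM, limit read from the data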
FLuc act counter: FLuc activators, initial screening, artefact control for FLuc-dependent activation tests, biochemical, ATPlite luminescence; Luciferin 4-monooxygenase (Photinus pyralis), P08659; ATPlite luciferase biochemical, 10 min; 0 = ATP-free wells, 1 = DMSO control; activation factor at 10 µM; 200,000 tested, under 10 active; AID 1027, 2008;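 active means luciferase activation factor, scaled between plate controls, of at least 2 with compound at 10 µM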
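System: cell-free luciferase reagent; medium: PBS as buffer for the ATP substrate; doses: test compounds dosed from 2 mM stocks in 100% DMSO; incubation: 10 min, room temperature; measured by: luminescence from luciferase reaction; read-out: luciferase activation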
A number is an active result; n = inactive; x = no result given. Most compounds without a hit are left out; they make up all but 2% or so of the library.

SMILES	HSP90 refold inh	TRAIL sens C8	PPC-1+TRAIL kill	FLuc inh counter	FLuc act counter
Cn1cc(-c2coc3c(C(=O)NCc4cccs4)cccc23)cn1	x	n	x	x	x
Cc1ncc([N+](=O)[O-])n1CC(=O)Nc1cccc(C(F)(F)F)c1	n	n	x	x	x
COc1ccc(/C=C2\CCc3ccccc3C2=O)cc1O	n	66	x	x	x
CN(C(=O)c1cccc(COc2ccc(Cl)cc2Cl)c1)c1ccccc1	n	n	n	n	n
c1ccc(-c2ncc3c(ccc4ccccc43)n2)cc1	n	83.8	77.8	89.2	n
COc1ccc(-c2cc3ccc(F)cc3cn2)cc1	x	57	x	x	x
COc1ccc(NS(=O)(=O)c2cccc(C(=O)N/N=C/c3c(F)c(F)c(F)c(F)c3F)c2)cc1	x	66.4	x	x	x
OCC1OC(n2ccc3c(NO)ncnc32)C(O)C1O (stereo not drawn)	x	92	x	x	x
Cc1cccc(/N=C/c2c(O)cc(C)oc2=O)n1	n	n	n	n	n
Cc1ccc(Nc2nc(-c3cccs3)cs2)nc1	17	65	n	85	n
CCOc1ccc2oc(C(=O)Nc3cc(C)ccn3)c(C)c2c1	x	70	x	x	x
CC(=O)c1c(C)[nH]c(C(=O)Nc2cc(C)cc(C)c2)c1C	n	n	n	n	n
CC1=C(C(=O)N2CCCCCC2)CC(CC(=O)NC2CCCC2)C(=O)N1Cc1ccc(C(C)(C)C)cc1 (stereo not drawn)	x	n	x	x	x
CCc1ccc2oc(-c3cc(N)ccc3Cl)nc2c1	n	47	n	56	n
Cn1cc(Cl)c(C(=O)Nc2nc3ccccc3s2)n1	n	n	n	60.8	n
COc1cc(/C=N/NC(=O)c2ccncc2)ccc1OC(=O)c1ccccc1Cl	n	n	n	n	n
C/C(=N\NC(=O)c1ccn(C)n1)c1cccc(NC(=O)c2ccc(C)s2)c1	n	58	n	73	n
Cc1ccc(Nc2nc(C)cs2)cc1	n	n	x	54	n
O=C(Nc1ccccc1C(=O)N/N=C/c1ccco1)c1ccc(Cl)cc1	n	n	n	85	n
COc1ccc(C2NN=C(c3c[nH]c4ccccc34)C2O)cc1 (stereo not drawn)	n	n	x	x	x
CNS(=O)(=O)c1cccc(C(=O)OCC(=O)c2cc(C)n(CC3CCCO3)c2C)c1 (stereo not drawn)	x	62	x	x	x
CC(C)CC(=O)Nc1cccc(-c2cn3ccsc3n2)c1	n	n	n	n	n
COc1cccc(/C=N/NC(=S)Nc2cccc(C(=O)O)c2)c1	n	n	n	53	n
COc1ccc(OC)c2sc(N3CCc4ccccc4C3)nc12	n	n	n	n	n
CCOc1ccccc1NC(=O)CN1C(=O)C(=O)N(Cc2ccco2)C1=O	n	n	n	n	n
O=C(CCl)N1c2ccccc2Oc2ccc3ccccc3c21	x	n	x	x	x
Cc1ccc(SCc2cn3ccccc3n2)cc1	n	n	n	x	x
Cc1cc(C(=O)COC(=O)C(C)NC(N)=O)c(C)n1Cc1ccco1 (stereo not drawn)	n	n	n	66.9	n
CCc1nc(N)nc(N)c1-c1ccc(N(C)Cc2ccccc2)c([N+](=O)[O-])c1	x	70	x	x	x
